# Laboratory results taken from PMC8038854 (Biochemical Journal, 2021).
# Numbering of substitutions follows the chain as printed. Like-named read-outs stand apart in the source and are kept apart here. Peptide text beside a SMILES is read from it.
# T1: Scrib PDZ3 R1044Q (Homo sapiens, UniProt Q14160, R1044Q)
# T1 sequence (Q14160 1002-1094 R1044Q): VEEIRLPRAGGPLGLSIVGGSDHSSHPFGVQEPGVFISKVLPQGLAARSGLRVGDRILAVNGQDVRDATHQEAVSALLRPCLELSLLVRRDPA
# T2: Scrib PDZ2 WT (860–950) (Homo sapiens, UniProt Q14160)
# T2 sequence (Q14160 860-950): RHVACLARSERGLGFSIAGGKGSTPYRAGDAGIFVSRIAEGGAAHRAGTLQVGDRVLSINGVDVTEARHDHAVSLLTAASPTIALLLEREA
# T3: Scrib PDZ3 WT (1002–1094) (Homo sapiens, UniProt Q14160)
# T3 sequence (Q14160 1002-1094): T1 sequence (Q14160 1002-1094 R1044Q) with Q43R
# T4: Scribble PDZ2 R896A (human, UniProt Q14160 860-950, R896A)
# T4 sequence (looked up): T2 sequence (Q14160 860-950) with R37A
# T5: Scribble PDZ3 R1044Q (human, UniProt Q14160 1002-1094, R1044Q)
# T5 sequence (looked up): T1 sequence (Q14160 1002-1094 R1044Q)
# T6: Scribble PDZ3 P1043L (human, UniProt Q14160 1002-1094, P1043L)
# T6 sequence (looked up): T1 sequence (Q14160 1002-1094 R1044Q) with P42L, Q43R
# T7: Scribble PDZ2 H928A (human, UniProt Q14160 860-950, H928A)
# T7 sequence (looked up): T2 sequence (Q14160 860-950) with H69A
# Tests used:
# Scrib PDZ1 Q808H = Scrib PDZ1 Q808H (Homo sapiens, UniProt Q14160, Q808H); test: ITC of PBM peptides against Scrib PDZ1 Q808H; type: binding
# Chain of Scrib PDZ1 Q808H (Q14160 728-815 Q808H): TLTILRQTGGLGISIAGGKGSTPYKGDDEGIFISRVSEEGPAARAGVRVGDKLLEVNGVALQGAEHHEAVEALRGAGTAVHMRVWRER
# How it was run: (§1)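 Recombinant human Scribble PDZ domains (wild type or point mutant) were expressed in E. coli BL21(DE3) pLysS as GST or MBP fusions and purified. Synthetic 8-mer C-terminal PBM peptides, including a pan-PDZ positive-control peptide, were titrated into protein in 25 mM Hepes pH 7.5, 150 mM NaCl at 25°C. There were 20 injections spaced 180 s apart. KD came from a 1:1 model, with ±SD from at least three independent experiments.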
# Scrib PDZ3 R1044Q = biological target: T1, Scrib PDZ3 R1044Q; test: ITC of PBM peptides against Scrib PDZ3 R1044Q; type: binding
# How it was run: as §1
# Scrib PDZ2 WT (860–950) = biological target: T2, Scrib PDZ2 WT (860–950); test: ITC of PBM peptides against Scrib PDZ2 WT; type: binding
# How it was run: as §1
# [1] = biological target: T3, Scrib PDZ3 WT (1002–1094); test: ITC of PBM peptides against Scrib PDZ3 WT; type: binding
# How it was run: as §1
# Scrib PDZ1 WT (728–815) = Scrib PDZ1 WT (728–815) (Homo sapiens, UniProt Q14160); test: Isothermal titration calorimetry; type: binding
# Chain of Scrib PDZ1 WT (728–815) (Q14160 728-815): as the sequence (Q14160 728-815 Q808H) above, with H81Q counted along it
# How it was run: as §1
# [2] = biological target: Scribble PDZ2 R896A (human) (UniProt Q14160); test: ITC
# [3] = biological target: Scribble PDZ3 R1044Q (human) (UniProt Q14160); test: ITC
# [4] = biological target: Scribble PDZ1 Q808H (human) (UniProt Q14160); test: ITC
# Chain of Scribble PDZ1 Q808H (human) (Q14160 728-815 Q808H): as the sequence (Q14160 728-815 Q808H) above
# [5] = biological target: Scribble PDZ1 H793A (human) (UniProt Q14160); test: ITC
# Chain of Scribble PDZ1 H793A (human) (Q14160 728-815 H793A): as the sequence (Q14160 728-815 Q808H) above, with H66A, H81Q counted along it
# [6] = biological target: Scribble PDZ1 Q808H (human) (UniProt Q14160); test: ITC; remark: listed apart in the source
# Scribble PDZ2 R896A = biological target: T4, Scribble PDZ2 R896A; test: ITC
# Scribble PDZ3 R1044Q = biological target: T5, Scribble PDZ3 R1044Q; test: ITC
# Scribble PDZ1 Q808H = Scribble PDZ1 Q808H (human, UniProt Q14160 728-815, Q808H); test: ITC
# Chain of Scribble PDZ1 Q808H (Q14160 728-815 Q808H): as the sequence (Q14160 728-815 Q808H) above
# Scribble PDZ1 H793A = Scribble PDZ1 H793A (human, UniProt Q14160 728-815, H793A); test: ITC
# Chain of Scribble PDZ1 H793A (Q14160 728-815 H793A): as the sequence (Q14160 728-815 Q808H) above, with H66A, H81Q counted along it
# Scribble PDZ3 P1043L = biological target: T6, Scribble PDZ3 P1043L; test: ITC
# Scribble PDZ1 E814G = Scribble PDZ1 E814G (human, UniProt Q14160 728-815, E814G); test: ITC
# Chain of Scribble PDZ1 E814G (Q14160 728-815 E814G): as the sequence (Q14160 728-815 Q808H) above, with H81Q, E87G counted along it
# Scribble PDZ2 H928A = biological target: T7, Scribble PDZ2 H928A; test: ITC
molecule,measurement,setting,value
CC(C)C[C@H](NC(=O)[C@@H](N)CCCNC(=N)N)C(=O)N[C@@H](CCC(N)=O)C(=O)N[C@@H](CO)C(=O)N[C@@H](CCC(=O)O)C(=O)N[C@H](C(=O)N[C@@H](CO)C(=O)N[C@H](C(=O)O)C(C)C)[C@@H](C)O [Vangl2] (H-RLQSETSV-OH),Kd,Scrib PDZ1 Q808H,10.4 ± 0.27 µM
same,Kd,Scrib PDZ3 R1044Q,20.9 ± 4.67 µM
same,Kd,Scrib PDZ2 WT (860–950),45.1 ± 4.92 µM
same,Kd,[1],40.2 ± 3.92 µM
same,Kd,Scrib PDZ1 WT (728–815),24.5 ± 3.9 µM
APC C-terminal peptide,Kd,[2],30.6 µM
same,Kd,[3],27.4 µM
same,Kd,[4],6.06 µM
beta-PIX C-terminal peptide,Kd,[2],189 µM
same,Kd,[3],14.1 µM
same,Kd,[4],3.11 µM
same,Kd,[5],62.8 µM
same,Kd,[6],10.4 µM
RSWFETWV [superpeptide (synthetic pan-PDZ binding peptide)],Kd,Scribble PDZ2 R896A,7.8 µM
same,Kd,Scribble PDZ3 R1044Q,7.22 µM
same,Kd,Scribble PDZ1 Q808H,2730 nM
same,Kd,Scribble PDZ1 H793A,2.18 µM
same,Kd,Scribble PDZ3 P1043L,9.75 µM
same,Kd,Scribble PDZ1 E814G,2360 nM
same,Kd,Scribble PDZ2 H928A,27.7 µM
RLQSETSV [Vangl2 C-terminal PBM peptide (RLQSETSV)],Kd,Scribble PDZ2 R896A,26.7 µM
same,Kd,Scribble PDZ1 H793A,29.9 µM
